A short description of series [1]: Growth inhibition of human UACC62 cells after 48 hrs by sulforhodamine B assay. Type of series: functional. The conditions noted are these: UACC-62, 48 h. Summed up: (§1)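 Tumour lines from NCI and Vero from the Rio de Janeiro Cell Bank, grown in RPMI 1640 with 5% fetal bovine serum, with penicillin:streptomycin added to experimental cultures. Each compound was tested at four 10-fold dilutions; sulforhodamine B staining at time zero and 48 h. Proliferation was calculated against T0 and drug-free controls, and GI50 came from sigmoidal regression of the concentration-response curves. Representative experiment in triplicate.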
On the technique in general: In SRB staining, fixed cells bind dye roughly in proportion to their protein.

The nature of series [2]: Growth inhibition of human OVCAR3 cells after 48 hrs by sulforhodamine B assay. To be noted: OVCAR-3, 48 h. The class given is functional. Summed up:
as §1

Series [3] deals with K562. Briefly: Growth inhibition of human K562 cells after 48 hrs by sulforhodamine B assay. The class given is functional. The conditions noted are these: K562, 48 h. Summed up:
as §1

Series [4] relates to 786-0. Briefly: Growth inhibition of human 786-0 cells after 48 hrs by sulforhodamine B assay. Type of series: functional. To be noted: 786-0, 48 h. The method, boiled down: as §1
The subject of series [5] is PC-3. Briefly: Growth inhibition of human PC3 cells after 48 hrs by sulforhodamine B assay. The conditions noted are these: PC-3, 48 h. Type of series: functional. The method, boiled down: as §1
Series [6] is described as follows: Growth inhibition of human NCI-ADR-RES cells after 48 hrs by sulforhodamine B assay. The class given is functional. Summed up:
as §1

Series [7] concerns U-251. Briefly: Growth inhibition of human U251 cells after 48 hrs by sulforhodamine B assay. The conditions noted are these: U-251, 48 h. Type of series: functional. Summed up:
as §1

In series [8] the test system is HT-29. Briefly: Growth inhibition of human HT-29 cells after 48 hrs by sulforhodamine B assay. The class given is functional. The conditions noted are these: HT-29, 48 h. Summed up: as §1
Series [9] relates to NCI-H460. Briefly: Growth inhibition of human NCI-H460 cells after 48 hrs by sulforhodamine B assay. To be noted: NCI-H460, 48 h. The class given is functional. The method, boiled down:
as §1

For series [10], the system named is MCF7. Briefly: Growth inhibition of human MCF7 cells after 48 hrs by sulforhodamine B assay. The class given is functional. To be noted: MCF7, 48 h. Summed up:
as §1

A short description of series [11]: (§2) Growth inhibition of African green monkey Vero cells after 48 hrs by sulforhodamine B assay. To be noted: chlorocebus sabaeus, Vero cells. The class given is cell-based. The method, boiled down:
as §1

In series [12] the test system is Vero. The series is described as §2. Type of series: cell-based. To be noted: chlorocebus sabaeus, vero, 48 h. The method, boiled down: as §1

For the compound `CC1=CC[C@H](C(C)(C)NC(=S)N/N=C(\C)c2ccc([N+](=O)[O-])cc2)CC1`, the 50% growth inhibitory concentration (GI50) (commonly the concentration that inhibits growth by half) is 7.2 µM in series [1]; 7.7 µM in series [2]; 83.4 µM in series [3]; 21.7 µM in series [4]; 62.6 µM in [5]; 9.9 µM in series [6]. The GI50 in series [7] is 7 µM; in [8], 29.9 µM; in series [9], 50.8 µM; in series [10], 8 µM. Further, the concentration for total growth inhibition (TGI) (in general, the concentration at which net growth stops) in [1] is 46.8 µM; in series [2], 29.3 µM; in [3] it was > 100 µM; in series [4], > 100 µM; in series [5] it was > 100 µM; in series [6], > 100 µM. The concentration for total growth inhibition (TGI) was 29.3 µM in series [7]; > 100 µM in [8]; 83.7 µM in series [9]; 77.5 µM in [10]; > 100 µM in [12]. In addition, it took 67.1 µM to inhibit growth in series [11] by half (GI50 at 48 h).

With `CC1=CC[C@H](C(C)(C)NC(=S)N/N=C/c2ccco2)CC1`, the GI50 in series [1] is 10.7 µM; in series [2], 10.8 µM; in [3], 0.1 µM; in [4], 11.7 µM; in series [5] it was 13.5 µM; in series [6] it was 9.8 µM. The GI50 in series [7] amounted to 9.7 µM; in series [8] it was 7.2 µM; in series [9], 13.5 µM; in series [10] it was 9.3 µM. Moreover, the TGI in series [1] is 14.1 µM; in series [2] it was 13.8 µM; in [3] it was > 100 µM; in series [4], 9.8 µM; in [5] it was 27.2 µM; in series [6], 14.1 µM. Besides, the TGI in series [7] stood at 81.5 µM; in series [8] it was 26.9 µM; in series [9] it was 10.8 µM; in series [10], 53.7 µM; in series [12] it was 14.7 µM. Further, the 50% growth inhibitory concentration (GI50) at 48 h in series [11] is 5.1 µM.

In the case of `CC1=CC[C@H](C(C)(C)NC(=S)N/N=C/c2ccccc2Cl)CC1`, the GI50 in [1] worked out at 19.3 µM; in series [2], 15.1 µM; in [3], 5.6 µM; in series [4] it was 85.5 µM; in [5], 0.05 µM; in [6], 75 µM. The GI50 in series [7] stood at 80.6 µM; in series [8], 71.3 µM; in series [9], 64.5 µM; in series [10], 11 µM. Also, the concentration for total growth inhibition (TGI) in series [1] is 98 µM; in series [2], 83.6 µM; in [3] it was 66.2 µM; in series [4], > 100 µM; in series [5], 0.7 µM; in [6], > 100 µM. The TGI in [7] was > 100 µM; in series [8], > 100 µM; in series [9], 81 µM; in series [10] it was 98.3 µM; in series [12], > 100 µM. Besides, growth in [11] was halved (GI50 at 48 h) at 74.6 µM.

Regarding `CC1=CC[C@H](C(C)(C)NC(=S)N/N=C/c2cccs2)CC1`, the concentration for 50% growth inhibition (GI50) in series [1] came out at 2.6 µM; in series [2] it was 13.1 µM; in series [3], 17.6 µM; in [4] it was 11.5 µM; in [5] it was 17.8 µM; in [6], 13.6 µM. Moreover, the GI50 came out at 13.5 µM in series [7], 17.8 µM in series [8], 10.8 µM in series [9] and 4.8 µM in [10]. In addition, the TGI in [1] was 19 µM; in [2], 35.1 µM; in series [3] it was > 100 µM; in [4] it was 26.7 µM; in series [5], 62.8 µM; in series [6], 41 µM. The concentration for total growth inhibition (TGI) was found to be 27.4 µM in [7]; 57.8 µM in [8]; 20.8 µM in [9]; 11.5 µM in [10]; 13.4 µM in series [12]. In series [11], this compound yielded a GI50 at 48 h of 10.1 µM.

Consider `CC1=CC[C@H](C(C)(C)NC(=S)N/N=C/c2cccc([N+](=O)[O-])c2)CC1`, for which the 50% growth inhibitory concentration (GI50) in series [1] is > 100 µM; in [2] it was > 100 µM; in [3], 45.6 µM; in series [4], > 100 µM; in [5], 9.5 µM; in series [6] it was > 100 µM. The GI50 in series [7] was > 100 µM; in series [8] it was 0.6 µM; in series [9], > 100 µM; in [10] it was > 100 µM. Moreover, the TGI was > 100 µM in series [1]; > 100 µM in [2]; > 100 µM in series [3]; > 100 µM in series [4]; 88 µM in series [5]; > 100 µM in series [6]. Besides, the concentration for total growth inhibition (TGI) in series [7] was > 100 µM; in series [8], 21.9 µM; in [9] it was > 100 µM; in series [10], > 100 µM; in series [12] it was > 100 µM. The GI50 at 48 h in series [11] is > 100 µM.

For the compound `CC1=CC[C@H](C(C)(C)NC(=S)N/N=C/c2ccc(C)cc2)CC1`, the GI50 in series [1] is 75.9 µM; in [2], 67.2 µM; in [3], 1.6 µM; in series [4], 87.2 µM; in series [5] it was < 0.04 µM; in [6], 78.5 µM. The GI50 stood at 89.2 µM in [7], 20.2 µM in series [8], 75.7 µM in series [9] and 15.2 µM in series [10]. The TGI is > 100 µM in [1]; > 100 µM in series [2]; 56.8 µM in [3]; > 100 µM in series [4]; 0.9 µM in [5]; > 100 µM in series [6]. The concentration for total growth inhibition (TGI) in series [7] is > 100 µM; in [8], 94.5 µM; in series [9], > 100 µM; in [10], 93.6 µM; in [12], > 100 µM. Besides, growth in series [11] was halved (GI50 at 48 h) at 81.4 µM.

`COc1cc(/C=N/NC(=S)NC(C)(C)[C@H]2CC=C(C)CC2)ccc1O`: the 50% growth inhibitory concentration (GI50) in series [1] stood at 14.7 µM; in series [2], 53.5 µM; in series [3] it was 1.9 µM; in series [4], 12.9 µM; in series [5], 0.3 µM; in series [6], 23.9 µM. Moreover, the concentration for 50% growth inhibition (GI50) in series [7] is 11.7 µM; in series [8] it was < 0.04 µM; in series [9], > 100 µM; in series [10], 14.8 µM. In addition, the total growth inhibition concentration (TGI) was 42.3 µM in series [1]; > 100 µM in [2]; 85.2 µM in series [3]; 35.4 µM in [4]; 8.3 µM in series [5]; > 100 µM in [6]. Besides, the total growth inhibition concentration (TGI) in series [7] is 32.6 µM; in [8], < 0.7 µM; in [9], > 100 µM; in series [10], 63.9 µM; in [12], 91.8 µM. For the same compound, the GI50 at 48 h in series [11] stood at 19.7 µM.

`CC1=CC[C@H](C(C)(C)NC(=S)N/N=C/c2ccc(O)cc2)CC1`: the GI50 was > 100 µM in [1]; > 100 µM in series [2]; > 100 µM in series [3]; > 100 µM in series [4]; 0.6 µM in [5]; 82.1 µM in [6]. Besides, the GI50 in series [7], in [8], in series [9] and in series [10] was > 100 µM throughout. Moreover, the concentration for total growth inhibition (TGI) in [1] is > 100 µM; in series [2], > 100 µM; in series [3], > 100 µM; in series [4], > 100 µM; in [5], 53.8 µM; in [6], > 100 µM. For the same compound, the TGI in series [7], in series [8], in series [9], in [10] and in [12] was > 100 µM in each case. The GI50 at 48 h in series [11] is > 100 µM.

Regarding `CC1=CC[C@H](C(C)(C)NC(=S)N/N=C/c2ccc[nH]2)CC1`, the 50% growth inhibitory concentration (GI50) in [1] turned out to be 14.8 µM; in series [2], 33.5 µM; in [3], 23.4 µM; in series [4], 20.8 µM; in series [5], 2.8 µM; in [6], 78 µM. Further, the concentration for 50% growth inhibition (GI50) in series [7] came out at 0.08 µM; in series [8] it was 27.5 µM; in series [9], 18 µM; in series [10] it was 3.9 µM. Further, the TGI in series [1] was 49.9 µM; in [2] it was > 100 µM; in [3] it was > 100 µM; in series [4], > 100 µM; in series [5] it was > 100 µM; in [6], > 100 µM. The total growth inhibition concentration (TGI) is 3.9 µM in series [7]; > 100 µM in series [8]; 57.5 µM in [9]; 11.5 µM in series [10]; > 100 µM in series [12]. The compound also yielded a GI50 at 48 h in series [11] of 20.5 µM.

Turning to `CC1=CC[C@H](C(C)(C)NC(=S)N/N=C/c2ccc(Cl)cc2)CC1`, the GI50 in [1] was 11.2 µM; in series [2], 8.6 µM; in series [3] it was 0.3 µM; in series [4] it was 74.9 µM; in series [5] it was 0.05 µM; in [6], 65.2 µM. Also, the GI50 was 69.5 µM in series [7], 13.6 µM in series [8], 7.8 µM in series [9] and 18.3 µM in series [10]. For the same compound, the TGI is > 100 µM in series [1]; 26.4 µM in series [2]; 16.9 µM in series [3]; > 100 µM in series [4]; 1.7 µM in series [5]; 97.4 µM in [6]. The TGI was > 100 µM in [7]; 70.5 µM in series [8]; 21.1 µM in [9]; > 100 µM in series [10]; > 100 µM in series [12]. In [11], this compound showed a 50% growth inhibitory concentration (GI50) at 48 h of 70 µM.

For the origin of these results see ChEMBL document CHEMBL3232876, “Novel R-(+)-limonene-based thiosemicarbazones and their antitumor activity against human tumor cell lines” (Eur J Med Chem, 2014).
